# Source: publication PMC8649585 (Neoplasia (New York, N.Y.), 2021)
# Like-named read-outs stand apart in the source and are kept apart here.
# How the values were obtained:
# [1] = system: HEPG2 cells; assay: Cell proliferation assay; type: cell-based, human; conditions: FGFR4 overexpression, HCC
# Outline: (§1)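 Seeding was 5 × 10^3 cells per well in 96-well plates: HEP3B in DMEM, HUH7 and HEPG2 in RPMI1640, all with 10% FBS at 37 °C under 5% CO2. Cells received 10 doses of test compound in 3-fold serial dilution for 72 h. Viability was read by CellTiter-Glo luminescence.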
# [2] = system: KMS-11 cells; assay: Cell proliferation assay; type: cell-based
# [3] = system: MDA-MB-453 cells; assay: Cell proliferation assay; type: cell-based
# Outline: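 MDA-MB-453 cells (DMEM, 10% FBS, 37 °C, 5% CO2) were plated at 5 × 10^3 per well in 96-well plates. Test compound was added at 10 doses in 3-fold serial dilution for 72 h. Viability was read by CellTiter-Glo luminescence, and GI50 was derived from the dose-response curves.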
# [4] = system: AN3-CA cells; assay: Cell proliferation assay; type: cell-based; conditions: 72 h
# [5] = system: HUH7 cells; assay: Cell proliferation assay; type: cell-based, human
# Outline: as §1
# [6] = system: J82 cells; assay: Cell proliferation assay; type: cell-based
# [7] = system: HEP3B cells; assay: Cell proliferation assay; type: cell-based, human; conditions: 72 h
# Outline: as §1
# [8] = system: HEP3B cells; assay: Apoptosis assay; type: cell-based, human; conditions: 24 h
# Outline: (§2)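 Cells (1 × 10^5) were treated with test compound for 24 h, then harvested and stained with Alexa Fluor 488 annexin V and propidium iodide per kit instructions, and analysed by flow cytometry. Culture: HEP3B and SK-HEP1 in DMEM, HUH7 in RPMI1640, each with 10% FBS and antibiotic-antimycotic, at 37 °C under 5% CO2.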
# [9] = system: HUH7 cells; assay: Cell cycle analysis; type: cell-based, human; conditions: 18 h
# Outline: (§3)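 Cells seeded at 1 × 10^5 on 60 mm plates and exposed to test compound for 18 h. They were then fixed in 70% ethanol and resuspended in PBS containing 50 μg/mL propidium iodide. DNA content was measured by flow cytometry to give the cell cycle phase distribution.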
# [10] = target: FGFR2 WT (Homo sapiens, UniProt P21802); assay: Radiometric biochemical kinase assay; conditions: ATP 10 µM
# [11] = target: FGFR4 WT (Homo sapiens, UniProt P22455); assay: Radiometric biochemical kinase assay
# [12] = system: phosphorylation of FGFR and downstream molecules (PLCγ, FRS2α, AKT, ERK1/2) in HEP3B cells; assay: Western blot of FGFR signaling; type: cell-based, human; conditions: dose-dependent
# Outline: (§4)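 After SDS-PAGE, proteins were transferred to nitrocellulose and blocked in 5% milk in TBS-T. Rabbit antibodies (FGFR4, pFGFR, pERK, pFRS2α, pPLCγ, β-actin) were applied overnight at 4 °C, then secondary for 1 h. Detection was by ECL with densitometry.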
# [13] = system: HEP3B cells; assay: Cell cycle analysis; type: cell-based, human; conditions: 18 h
# Outline: as §3
# [14] = system: SK-HEP1 cells; assay: Cell cycle analysis; type: cell-based; conditions: 18 h
# [15] = system: HEP3B cells; assay: Soft agar anchorage-independent growth assay; type: cell-based, human; conditions: GNF-7 0.1 or 0.5 µM, SIJ1263 0.01 or 0.05 µM, 3 weeks
# Outline: (§5)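 The base layer was 0.5% agar in DMEM in 6-well plates. Cells were suspended in 2× DMEM with 0.7% agar (0.35% agar per legend) at 5 × 10^3 cells per well and overlaid with medium containing test compound. Plates were incubated for 3 weeks at 37 °C under 5% CO2. Colonies were stained with iodonitrotetrazolium chloride in PBS and imaged.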
# [16] = system: SK-HEP1 cells; assay: Apoptosis assay; type: cell-based; conditions: 24 h
# Outline: as §2
# [17] = target: FGFR2 N549H (Homo sapiens, UniProt P21802, N549H); assay: Radiometric biochemical kinase assay; conditions: ATP 10 µM
# [18] = target: FGFR1 V561M (Homo sapiens, UniProt P11362, V561M); assay: Radiometric biochemical kinase assay; conditions: ATP 10 µM
# [19] = system: HUH7 cells; assay: Scratch wound healing migration assay; type: cell-based, human; conditions: GNF-7 0.01 or 0.05 μM, SIJ1263 0.002 or 0.005 μM, PD173074 0.1 μM, 36 h
# [20] = system: HUH7 cells; assay: Apoptosis assay; type: cell-based, human; conditions: 24 h
# Outline: as §2
# [21] = target: FGFR1 WT (Homo sapiens, UniProt P11362); assay: Radiometric biochemical kinase assay; conditions: ATP 10 µM
# [22] = system: HEP3B cells; assay: Scratch wound healing migration assay; type: cell-based, human; conditions: GNF-7 0.01 or 0.05 μM, SIJ1263 0.002 or 0.005 μM, PD173074 0.1 μM
# [23] = system: HEP3B cells; assay: Invasion assay; type: cell-based, human; conditions: low concentrations
# Outline: (§6)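 Cells (HUH7 in RPMI1640, HEP3B in DMEM) were serum-starved for 12 h. They were then seeded at 5.0 × 10^4 cells per chamber into 8 μm ECMatrix-coated transwell chambers (QCM collagen invasion kit). Test compound was added and chambers were incubated at 37 °C under 5% CO2. Invaded cells were stained with 0.005% crystal violet in PBS.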
# [24] = system: HUH7 cells; assay: Soft agar anchorage-independent growth assay; type: cell-based, human; conditions: GNF-7 0.1 or 0.5 µM, SIJ1263 0.01 or 0.05 µM, 3 weeks
# Outline: as §5
# [25] = system: phosphorylation of FGFR and downstream molecules (PLCγ, FRS2α, AKT, ERK1/2) in HUH7 cells; assay: Western blot of FGFR signaling; type: cell-based, human; conditions: dose-dependent
# Outline: as §4
# [26] = system: SK-HEP1 cells; assay: Soft agar anchorage-independent growth assay; type: cell-based; conditions: 5 µM, 3 weeks
# Outline: as §5
# [27] = system: HUH7 cells; assay: Invasion assay; type: cell-based, human; conditions: low concentrations
# Outline: as §6
# Chain of FGFR4 WT (P22455 22-802): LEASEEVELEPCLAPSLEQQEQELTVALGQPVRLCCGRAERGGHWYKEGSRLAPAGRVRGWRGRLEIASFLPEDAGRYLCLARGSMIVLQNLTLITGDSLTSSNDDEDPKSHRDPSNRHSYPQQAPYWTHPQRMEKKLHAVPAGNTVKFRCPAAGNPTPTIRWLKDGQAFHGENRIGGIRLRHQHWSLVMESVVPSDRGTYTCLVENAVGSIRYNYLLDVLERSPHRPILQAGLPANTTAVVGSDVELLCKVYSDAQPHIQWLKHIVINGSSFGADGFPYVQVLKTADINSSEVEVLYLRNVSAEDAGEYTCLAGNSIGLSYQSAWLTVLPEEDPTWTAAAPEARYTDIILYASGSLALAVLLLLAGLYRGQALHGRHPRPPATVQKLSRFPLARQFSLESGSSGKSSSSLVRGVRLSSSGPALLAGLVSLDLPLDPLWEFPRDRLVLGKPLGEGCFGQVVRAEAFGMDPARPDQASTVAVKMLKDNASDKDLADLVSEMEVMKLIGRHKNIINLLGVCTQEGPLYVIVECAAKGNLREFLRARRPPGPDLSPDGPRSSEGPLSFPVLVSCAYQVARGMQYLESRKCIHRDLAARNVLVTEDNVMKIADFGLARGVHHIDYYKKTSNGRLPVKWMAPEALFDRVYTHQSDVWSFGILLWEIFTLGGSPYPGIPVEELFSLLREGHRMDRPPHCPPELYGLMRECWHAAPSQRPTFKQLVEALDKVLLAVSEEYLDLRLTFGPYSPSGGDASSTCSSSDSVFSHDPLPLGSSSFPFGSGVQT
# Chain of FGFR2 N549H (P21802 22-821 N549H): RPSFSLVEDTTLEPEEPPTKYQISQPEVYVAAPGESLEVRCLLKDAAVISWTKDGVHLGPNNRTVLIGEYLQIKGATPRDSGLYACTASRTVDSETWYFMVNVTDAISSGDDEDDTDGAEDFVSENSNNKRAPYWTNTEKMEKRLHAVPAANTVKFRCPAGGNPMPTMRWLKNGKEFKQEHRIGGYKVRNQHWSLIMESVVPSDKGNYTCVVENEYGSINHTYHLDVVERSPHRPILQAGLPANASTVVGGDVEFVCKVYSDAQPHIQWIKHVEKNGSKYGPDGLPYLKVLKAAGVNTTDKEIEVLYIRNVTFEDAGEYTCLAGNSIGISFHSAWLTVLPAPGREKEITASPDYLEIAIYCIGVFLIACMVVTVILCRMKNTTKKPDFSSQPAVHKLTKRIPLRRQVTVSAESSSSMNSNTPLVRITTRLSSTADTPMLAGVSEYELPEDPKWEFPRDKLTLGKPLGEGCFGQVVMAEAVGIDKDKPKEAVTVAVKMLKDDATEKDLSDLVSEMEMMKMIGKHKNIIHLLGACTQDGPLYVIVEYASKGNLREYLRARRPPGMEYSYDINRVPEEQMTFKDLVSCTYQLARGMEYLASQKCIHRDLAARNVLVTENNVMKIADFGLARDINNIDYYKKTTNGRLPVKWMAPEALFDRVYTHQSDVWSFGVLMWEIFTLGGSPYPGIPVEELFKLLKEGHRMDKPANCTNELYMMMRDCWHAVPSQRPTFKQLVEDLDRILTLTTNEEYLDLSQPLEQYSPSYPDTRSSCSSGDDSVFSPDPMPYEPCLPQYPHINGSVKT
# Chain of FGFR2 WT (P21802 22-821): as the sequence (P21802 22-821 N549H) above, with H528N counted along it
# Chain of FGFR1 V561M (P11362 22-822 V561M): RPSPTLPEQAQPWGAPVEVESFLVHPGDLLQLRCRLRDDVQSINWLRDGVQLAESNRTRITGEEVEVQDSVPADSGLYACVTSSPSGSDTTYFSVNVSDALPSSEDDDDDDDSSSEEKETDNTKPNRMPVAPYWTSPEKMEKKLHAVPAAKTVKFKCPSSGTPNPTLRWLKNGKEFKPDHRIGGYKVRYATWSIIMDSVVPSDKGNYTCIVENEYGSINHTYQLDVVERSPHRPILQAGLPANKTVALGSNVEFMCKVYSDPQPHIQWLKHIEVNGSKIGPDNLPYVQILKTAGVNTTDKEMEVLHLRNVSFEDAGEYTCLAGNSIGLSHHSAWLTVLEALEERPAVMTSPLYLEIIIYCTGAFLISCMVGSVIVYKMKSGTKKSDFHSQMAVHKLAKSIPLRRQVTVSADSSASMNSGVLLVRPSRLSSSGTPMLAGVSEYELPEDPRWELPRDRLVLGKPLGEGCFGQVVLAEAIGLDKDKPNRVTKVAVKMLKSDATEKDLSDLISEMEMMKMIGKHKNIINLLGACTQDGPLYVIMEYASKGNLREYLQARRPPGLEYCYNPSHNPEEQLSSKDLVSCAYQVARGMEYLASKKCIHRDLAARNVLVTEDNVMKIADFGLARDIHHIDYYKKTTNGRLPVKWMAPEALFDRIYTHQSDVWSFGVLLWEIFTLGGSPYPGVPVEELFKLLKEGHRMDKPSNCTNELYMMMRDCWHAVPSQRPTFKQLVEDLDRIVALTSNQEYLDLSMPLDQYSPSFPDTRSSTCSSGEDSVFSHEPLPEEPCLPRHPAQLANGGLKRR
# Chain of FGFR1 WT (P11362 22-822): as the sequence (P11362 22-822 V561M) above, with M540V counted along it
smiles,measurement,setting,value
"CCN1CCN(c2ccc(Nc3cc(N(C)C(=O)Nc4c(Cl)c(OC)cc(OC)c4Cl)ncn3)cc2)CC1 [BGJ398, 3-(2,6-dichloro-3,5-dimethoxy-phenyl)-1-{6-[4-(4-ethyl-piperazin-1-yl)-phenylamino]-pyrimidin-4-yl}-1-methyl-urea]",GI50,"[1]; Homo sapiens, HepG2, 72 h",5370 ± 1100 nM
same,GI50,"[2]; Homo sapiens, KMS-11, 72 h",143 ± 100 nM
same,GI50,"[3]; Homo sapiens, MDA-MB-453, 72 h",2640 ± 280 nM
same,GI50,[4]; Homo sapiens,57 ± 10 nM
same,GI50,"[5]; Homo sapiens, Huh-7, 72 h",157 ± 120 nM
same,GI50,"[6]; Homo sapiens, J82, 72 h",2840 ± 1570 nM
same,GI50,"[7]; Homo sapiens, Hep3B",1370 ± 140 nM
C=CC(=O)Nc1cccc(C)c1Nc1ncc2cc(-c3c(Cl)c(OC)cc(OC)c3Cl)ccc2n1 [BLU9931],GI50,"[2]; Homo sapiens, KMS-11, 72 h",541 ± 10 nM
same,GI50,"[3]; Homo sapiens, MDA-MB-453, 72 h",2150 ± 380 nM
same,GI50,[4]; Homo sapiens,9200 ± 450 nM
same,GI50,"[5]; Homo sapiens, Huh-7, 72 h",715 ± 100 nM
same,GI50,"[6]; Homo sapiens, J82, 72 h",5870 ± 580 nM
same,GI50,"[7]; Homo sapiens, Hep3B",4220 ± 1030 nM
Cc1ccc(Nc2ncc3c(n2)N(C)C(=O)N(c2cc(NC(=O)c4cccc(C(F)(F)F)c4)ccc2C)C3)cn1 [GNF-7],apoptosis induction,[8],inducing apoptosis
same,cell cycle distribution,[9],induce G0/G1 phase cell cycle arrest with decrease in the S phase
same,IC50,[10],20 nM
same,GI50,[1]; 72 h,366 ± 70 nM
same,IC50,"[11]; FGFR4 WT, radiometric, ATP 10 µM",4 nM
same,IC50,"[11]; read-out: IC50 against FGFR4, wtFGFR4",4.17 nM
same,phosphorylation of FGFR and downstream signaling molecules,[12],inhibiting significantly phosphorylation
same,cell cycle distribution,[13],induce G0/G1 phase cell cycle arrest with decrease in the S phase
same,induction of G0/G1 phase cell cycle arrest,[14],little effects
same,suppression of colony-formation,[15],almost completely
same,GI50,"[2]; KMS-11, FGFR3 Y373C, myeloma, 72 h",15 nM
same,GI50,"[3]; MDA-MB-453, FGFR4 overexpression, breast cancer, 72 h",443 ± 70 nM
same,apoptosis induction,[16],little effects
same,IC50,[17],7 nM
same,IC50,[18],7540 nM
same,wound healing (migration),[19],substantially reduced
same,apoptosis induction,[20],inducing apoptosis
same,IC50,[21],11 nM
same,GI50,"[4]; FGFR2 N549K/K310R, endometrium",17 nM
same,GI50,"[5]; HUH7, FGFR4 overexpression, HCC, 72 h",60 ± 10 nM
same,wound healing (migration),[22],substantially reduced
same,effect on invasion,[23],remarkably attenuate invasion
same,suppression of colony-formation,[24],almost completely
same,phosphorylation of FGFR and downstream signaling molecules,[25],inhibiting significantly phosphorylation
same,GI50,"[6]; J82, FGFR3 K652E, urinary bladder, 72 h",50 ± 10 nM
same,block of colony formation,[26],11%
same,GI50,"[7]; HEP3B, FGFR4 overexpression, HCC",373 ± 150 nM
same,effect on invasion,[27],remarkably attenuate invasion
CCN(CC)CCCCNc1ncc2cc(-c3cc(OC)cc(OC)c3)c(NC(=O)NC(C)(C)C)nc2n1 [PD173074],GI50,[1]; 72 h,13400 ± 3600 nM
same,GI50,"[1]; Homo sapiens, HepG2, 72 h",> 10000 nM
same,IC50,[11],97 nM
same,GI50,"[2]; Homo sapiens, KMS-11, 72 h",64 ± 20 nM
same,GI50,"[3]; Homo sapiens, MDA-MB-453, 72 h",> 10000 nM
same,wound healing (migration),[19],moderately reduced the wound healing
same,GI50,[4]; Homo sapiens,973 ± 2550 nM
same,GI50,"[5]; Homo sapiens, Huh-7, 72 h",598 ± 240 nM
same,wound healing (migration),[22],moderately reduced the wound healing
same,effect on invasion,[23],little effect on invasion capability
same,GI50,"[6]; Homo sapiens, J82, 72 h",975 ± 450 nM
same,GI50,"[7]; Homo sapiens, Hep3B",2500 ± 490 nM
same,effect on invasion,[27],little effect on invasion capability
CNC(=O)c1cc(Oc2ccc(NC(=O)Nc3ccc(Cl)c(C(F)(F)F)c3)cc2)ccn1 [sorafenib],GI50,"[1]; Homo sapiens, HepG2, 72 h",8560 ± 1450 nM
same,GI50,"[5]; Homo sapiens, Huh-7, 72 h",9590 ± 2060 nM
same,GI50,"[7]; Homo sapiens, Hep3B",5420 ± 1120 nM
